Bioassay records as filed in PubChem.
hERG protect: hERG rescue from dofetilide block, primary screen, cell-based, CHO-hERG, FluxOR thallium flux, dofetilide IC70; Voltage-gated inwardly rectifying potassium channel KCNH2 (Homo sapiens), Q12809; dofetilide IC70 present; activation (rescue from dofetilide block), less the hit threshold, % at 10 µM; 0.51% of 310,000 active; AID 1511, 2009;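 active means activation above the mean of controls blocked by dofetilide plus 5 SD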;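 further: thallium influx through hERG after potassium depolarization seen as dye fluorescence rise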
KCNQ1 inh: inhibitors of human KCNQ1 channel, primary screen, cell-based, thallium flux, high-throughput | AID 2642, 2010 | B-score at 10 µM | CHO-K1 KCNQ1, FluxOR thallium flux fluorescence; hits give high values | Potassium voltage-gated channel subfamily KQT member 1 (Homo sapiens), P51787 | 1.3% of 310,000 active;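 active means compounds whose thallium flux B-score, printed positive for inhibition, exceeds three library SD while starting fluorescence stays within three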;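 further: channel opened by potassium depolarization with thallium stimulus after 20 min compound exposure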
KCNK3 block: human KCNK3 channel inhibitors, primary screen, CHO cells, FluxOR thallium flux, B-score. Potassium channel subfamily K member 3 (Homo sapiens), O14649. FluxOR fluorescence; hits give low values. B-score at 10 µM. 0.84% of 340,000 active. AID 602410, 2012;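 active means B-score under library mean minus 4 SD, starting fluorescence ratio at most library mean plus 5 SD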;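 further: more negative B-score means stronger inhibition of thallium flux through KCNK3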
Kir21 inh: inhibitors of mouse Kir2.1 inward-rectifier potassium channel; 0.85% of 310,000 active; B-score at 10 µM; HEK293-Kir2.1, FluxOR thallium flux fluorescence; hits give low values; AID 1672, 2009;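 active means fluorescence ratio B-score at or below minus 3 SD of library scores, with starting-brightness B-score within 2 SD, cut at about -4.2 in these data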;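 further: channel flux triggered by added potassium and thallium sulfate stimulus; B-score of peak minus minimum fluorescence over baseline after thallium stimulus; more negative B-score means stronger Kir2.1 block with less thallium influx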
KCNK9 block: KCNK9 potassium channel inhibitors, primary screen, HEK293 cells, thallium flux; AID 488922, 2010; Potassium channel subfamily K member 9 (Homo sapiens), Q9NPC2; B-score at 10 µM; 1.2% of 310,000 active; FluxOR thallium flux fluorescence; hits give low values;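 active means ratio B-score over 3 SD below the library mean, with starting fluorescence within 5 SD of its mean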;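 further: negative B-score means less thallium flux so channel inhibition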
KCNQ1 pot: potentiators or activators of KCNQ1 channel, primary screen, cell-based, thallium flux, high-throughput. CHO-K1 KCNQ1, thallium flux FluxOR fluorescence; hits give high values. B-score at 10 µM. 0.35% of 310,000 active. AID 2648, 2010;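 active means fluorescence ratio B-score, a plate-corrected score, at least three library SD, with initial intensity B-score within 5 SD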
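Assay system: CHO-K1 cells stably expressing KCNQ1. Medium: assay buffer for compound exposure, DMSO matched across wells. Timing: 37 °C overnight plating, 90-min dark dye load, 20-min compound pretreatment. Signal: kinetic FluxOR fluorescence, 10 s baseline plus 110 s post-stimulus.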
Starred values were filed as active, the others as inactive. In the library only some 3.8% were active in any assay of this set; here they are far more common.

Results for Nc1c(C(=O)NCc2ccccc2)nnn1Cc1ccccc1 ?
hERG protect: -9; KCNQ1 inh: inactive; KCNK3 block: inactive; Kir21 inh: -1.4; KCNK9 block: inactive; KCNQ1 pot: inactive

What do the screens show for `O=C(NC(=S)Nc1ccccc1Br)c1ccco1`?
hERG protect: 3; KCNQ1 inh: inactive; KCNK3 block: inactive; Kir21 inh: 0.57; KCNK9 block: inactive; KCNQ1 pot: 9*

Results for COc1ccc(CS(=O)(=O)CC(C)(O)c2ccccc2Cl)cc1 (stereo not given) ?
hERG protect: -14; KCNQ1 inh: inactive; KCNK3 block: inactive; Kir21 inh: -1.2; KCNK9 block: inactive; KCNQ1 pot: inactive

Results for N#Cc1c(-n2cccc2/C=N/O)sc2c1CCCC2 ?
hERG protect: -13; KCNQ1 inh: inactive; KCNK3 block: inactive; Kir21 inh: -9.8*; KCNK9 block: inactive; KCNQ1 pot: inactive

How did Clc1ccccc1CSc1cnnc2ccccc12 do in these assays?
KCNK3 block: inactive

How did COc1ccc(C(=O)OCc2c(-c3ccccc3)ncc3ccccc23)cc1 do in these assays?
KCNK3 block: inactive

How did O=C(CCCCCn1c(SCc2ccncc2)nc2ccccc2c1=O)NCc1ccco1 do in these assays?
hERG protect: -23; KCNQ1 inh: inactive; KCNK3 block: inactive; Kir21 inh: -4.3*; KCNK9 block: inactive; KCNQ1 pot: inactive

Results for c1ccc(CN2CCN(CCOCCOc3cccc4ccccc34)CC2)cc1 ?
hERG protect: -14; KCNQ1 inh: inactive; KCNK3 block: inactive; Kir21 inh: -14*; KCNK9 block: inactive; KCNQ1 pot: inactive

What do the screens show for `C=CCOC(=O)N1CCC2CC1c1cc(-c3cccc(C)c3)ccc12` (stereo not given)?
KCNK3 block: inactive

How did COc1ccc(C(=O)NC(=S)N2CCC(C)CC2)cc1Br do in these assays?
hERG protect: 15*; KCNQ1 inh: inactive; KCNK3 block: inactive; Kir21 inh: -2; KCNK9 block: inactive; KCNQ1 pot: 27*

How did N#Cc1cccc(C#N)c1Oc1ccc(N)cc1 do in these assays?
hERG protect: -4; KCNQ1 inh: inactive; KCNK3 block: inactive; Kir21 inh: -0.24; KCNK9 block: -6.8*; KCNQ1 pot: inactive

What do the screens show for `C=CCn1c(O)c(N=NC(=O)OCC)c2ccccc21`?
hERG protect: -7; KCNQ1 inh: inactive; KCNK3 block: inactive; Kir21 inh: -0.01; KCNK9 block: inactive; KCNQ1 pot: inactive

How did O=c1c(/C=C(\O)c2ccccc2)nc2ccccc2n1-c1ccccc1 do in these assays?
hERG protect: -3; KCNQ1 inh: inactive; KCNK3 block: inactive; Kir21 inh: 1.6; KCNK9 block: -8.1*; KCNQ1 pot: inactive

How did COCCCNCCCOc1ccc(C(C)(C)c2ccccc2)cc1 do in these assays?
hERG protect: -9; KCNQ1 inh: inactive; KCNK3 block: inactive; Kir21 inh: -8.2*; KCNK9 block: inactive; KCNQ1 pot: inactive

What do the screens show for `COc1cccc(OC)c1OCC(O)CN1CCN(c2ccccc2F)CC1` (stereo not given)?
hERG protect: -3; KCNQ1 inh: inactive; KCNK3 block: inactive; Kir21 inh: -1.3; KCNK9 block: inactive; KCNQ1 pot: inactive

Results for CCc1ccc(CNCc2ccc(F)cc2)cc1 ?
hERG protect: -12; KCNQ1 inh: inactive; KCNK3 block: inactive; Kir21 inh: -6.9*; KCNK9 block: inactive; KCNQ1 pot: inactive

How did O=c1cc(CNc2cc(C(F)(F)F)cc(C(F)(F)F)c2)nc2sccn12 do in these assays?
hERG protect: -3; KCNQ1 inh: inactive; KCNK3 block: inactive; Kir21 inh: -0.26; KCNK9 block: -7.4*; KCNQ1 pot: inactive

Results for Cc1ccc(NC(=O)C2=C(c3ccccc3)S(=O)(=O)CCS2(=O)=O)cc1 ?
hERG protect: -7; KCNQ1 inh: inactive; KCNK3 block: inactive; Kir21 inh: -5.7*; KCNK9 block: inactive; KCNQ1 pot: inactive

How did NC(=O)C1CCCN(C(=O)c2cccc(S(=O)(=O)N3CCCCCC3)c2)C1 (stereo not given) do in these assays?
KCNK3 block: inactive

Results for Cc1ccc(C2(C)NC(=O)N(CC(=O)Nc3c(C)n(C)n(-c4ccccc4)c3=O)C2=O)cc1 (stereo not given) ?
hERG protect: -7; KCNQ1 inh: inactive; KCNK3 block: inactive; Kir21 inh: -0.13; KCNK9 block: inactive; KCNQ1 pot: inactive

How did COC(=O)C1=C(C)N(Cc2ccccc2)C(=O)/C1=C\c1ccco1 do in these assays?
hERG protect: -6; KCNQ1 inh: inactive; KCNK3 block: inactive; Kir21 inh: -0.29; KCNK9 block: inactive; KCNQ1 pot: inactive

What do the screens show for `O=C(CCN1CCCCC1)c1ccc2c(c1)OCCO2`?
hERG protect: 1; KCNQ1 inh: inactive; KCNK3 block: inactive; Kir21 inh: 0.34; KCNK9 block: inactive; KCNQ1 pot: inactive

How did Cc1nc(NC(=S)NC(=O)c2cccs2)ccc1Br do in these assays?
hERG protect: -6; KCNQ1 inh: inactive; KCNK3 block: inactive; Kir21 inh: -2.6; KCNK9 block: inactive; KCNQ1 pot: 13*

Results for CC(C)N1CCSC1=S ?
KCNK3 block: inactive

Results for COc1ccc(CNCC(O)(c2ccccc2)c2ccc(Cl)cc2)cc1 (stereo not given) ?
hERG protect: -29; KCNQ1 inh: inactive; KCNK3 block: inactive; Kir21 inh: -5.9*; KCNK9 block: inactive; KCNQ1 pot: inactive

How did COc1cccc(CC2(CO)CCCN(Cc3c(C)cc(C)cc3-n3cccn3)C2)c1 (stereo not given) do in these assays?
hERG protect: -26; KCNQ1 inh: inactive; KCNK3 block: inactive; Kir21 inh: -5.4*; KCNK9 block: inactive; KCNQ1 pot: inactive
